This is an account of results in ChEMBL document CHEMBL1138493, “Synthesis and modeling of new benzofuranone histone deacetylase inhibitors that stimulate tumor suppressor gene expression” (J Med Chem, 2009).

The target of test [1] is Histone deacetylase (Homo sapiens) (UniProt Q13547+O15379+Q9UBN7+Q92769+Q9UQL6+Q8WUI4+Q9BY41+Q96DB2+P56524+Q9UKV0+Q969S8). The experiment in a line: Inhibition of HDAC in human NCI-H661 cells assessed as induction of histone H4 acetylation at 3 uM after 6 hrs by Western blot analysis. The test is classed as cell-based. In outline:
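NCI-H661 cells exposed to compound for 6 h, then lysed and probed by Western blot for acetylated histone H4, with tubulin acetylation blotted alongside. Blots shown are representative of three independent experiments.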
A general note: In western blotting, separated proteins are transferred to a membrane and probed.

Test [2] has as its system NCI-H661. In words: Increase in semaphoring 3F mRNA expression in human NCI-H661 cells at 300 nM by qRT-PCR relative to control. The test is classed as functional. Background: In qPCR the cycle at which signal appears reflects the starting amount.
The subject of test [3] is NCI-H661. In words: Increase in E-cadherin mRNA expression in human NCI-H661 cells at 300 nM by qRT-PCR relative to control. The test is classed as functional.
Test [4] concerns NCI-H661. The experiment in a line: Antiproliferative activity against human NCI-H661 cells after 48 hrs by XTT assay. In kind it is functional, cell-based. To be noted: NCI-H661, 48 h.

The structures appear in SMILES notation. Active and inactive are the calls of the source. No cut-off for these calls is given here.

Regarding `CC(/C=C/C(=O)NO)=C\C1(C)Oc2ccccc2C1=O` (centres undefined), in test [1], the result was Active.

For the compound `CC(/C=C/C(=O)NO)=C\[C@@H](C)C(=O)c1ccc(N(C)C)cc1` [TRICHOSTATIN], the “fold change (FC)” value in the test on NCI-H661 [2] stood at 4; in the test with NCI-H661 [3] it was 50. The IC50 in the test on NCI-H661 [4] turned out to be 100 nM.

The term IC50 denotes the concentration at which inhibition is half-maximal.
